In ChEMBL document CHEMBL3588757, “Structure-based design, synthesis and biological testing of piperazine-linked bis-epipodophyllotoxin etoposide analogs” (Bioorg Med Chem, 2015):

Key:
Type in all cases: functional
[1] = test system: K562; assay: Relative resistance, ratio of IC50 for etoposide-resistant human K/VP.5 cells to IC50 for human K562 cells
[2] = test system: U-251; assay: Cytotoxicity against human U251 cells assessed as cell growth at 50 uM by SRB assay; conditions: read-out: Activity
[3] = test system: MDA-MB-435; assay: Cytotoxicity against human MDA-MB-435 cells assessed as cell growth at 50 uM by SRB assay; conditions: read-out: Activity
[4] = test system: OVCAR-3; assay: Cytotoxicity against human OVCAR3 cells assessed as cell growth at 50 uM by SRB assay; conditions: read-out: Activity
[5] = test system: 786-0; assay: Cytotoxicity against human 786-0 cells assessed as cell growth at 50 uM by SRB assay; conditions: read-out: Activity
[6] = test system: UO-31; assay: Cytotoxicity against human UO31 cells assessed as cell growth at 50 uM by SRB assay; conditions: read-out: Activity
[7] = test system: MOLT-4; assay: Cytotoxicity against human MOLT4 cells by SRB assay
Method in brief: (§1)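 NCI-60 panel screen; 5-dose testing giving GI50 per cell line, plus a single 10 µM one-dose test. Method details not given beyond the NCI screen.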

[8] = test system: HOP-62; assay: Cytotoxicity against human HOP62 cells by SRB assay
Method in brief: (§2)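 Measured in the NCI-60 human tumour cell line panel using five-dose testing. Growth was recorded at each dose for each cell line, and a GI50 was derived for each line.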

[9] = test system: HCC 2998; assay: Cytotoxicity against human HCC2998 cells by SRB assay; method in brief: as §2
[10] = test system: HCT-116; assay: Cytotoxicity against human HCT116 cells by SRB assay; method in brief: as §2
[11] = test system: SF-295; assay: Cytotoxicity against human SF295 cells by SRB assay; method in brief: as §1
[12] = test system: SK-MEL-5; assay: Cytotoxicity against human SK-MEL-5 cells by SRB assay; method in brief: as §1
[13] = test system: OVCAR-3; assay: Cytotoxicity against human OVCAR3 cells by SRB assay; method in brief: as §1
[14] = test system: OVCAR-4; assay: Cytotoxicity against human OVCAR4 cells by SRB assay; method in brief: as §1
[15] = test system: CAKI-1; assay: Cytotoxicity against human Caki1 cells by SRB assay
[16] = Cytotoxicity against human Hs578T cells by SRB assay; conditions: Hs-578T; method in brief: as §2
[17] = test system: BT-549; assay: Cytotoxicity against human BT549 cells by SRB assay
[18] = test system: HOP-62; assay: Cytotoxicity against human HOP62 cells assessed as cell growth at 0.005 uM by SRB assay; conditions: read-out: Activity; method in brief: as §2
[19] = test system: HCT-116; assay: Cytotoxicity against human HCT116 cells assessed as cell growth at 0.005 uM by SRB assay; conditions: read-out: Activity; method in brief: as §2
[20] = test system: SK-MEL-5; assay: Cytotoxicity against human SK-MEL-5 cells assessed as cell growth at 0.005 uM by SRB assay; conditions: read-out: Activity
[21] = test system: UACC-257; assay: Cytotoxicity against human UACC257 cells assessed as cell growth at 0.005 uM by SRB assay; conditions: read-out: Activity
[22] = test system: UACC-62; assay: Cytotoxicity against human UACC62 cells assessed as cell growth at 0.005 uM by SRB assay; conditions: read-out: Activity
[23] = test system: T47D; assay: Cytotoxicity against human T47D cells assessed as cell growth at 0.005 uM by SRB assay; conditions: read-out: Activity
[24] = test system: CCRF-CEM; assay: Cytotoxicity against human CCRF-CEM cells assessed as cell growth at 0.05 uM by SRB assay; conditions: read-out: Activity
[25] = test system: MOLT-4; assay: Cytotoxicity against human MOLT4 cells assessed as cell growth at 0.05 uM by SRB assay; conditions: read-out: Activity
[26] = test system: RPMI-8226; assay: Cytotoxicity against human RPMI8226 cells assessed as cell growth at 0.05 uM by SRB assay; conditions: read-out: Activity
[27] = test system: NCI-H322M; assay: Cytotoxicity against human NCI-H322M cells assessed as cell growth at 0.05 uM by SRB assay; conditions: read-out: Activity
[28] = test system: NCI-H522; assay: Cytotoxicity against human NCI-H522 cells assessed as cell growth at 0.05 uM by SRB assay; conditions: read-out: Activity
[29] = Cytotoxicity against human NCI-ADR-RES cells assessed as cell growth at 0.05 uM by SRB assay; conditions: read-out: Activity
[30] = test system: MOLT-4; assay: Cytotoxicity against human MOLT4 cells assessed as cell growth at 0.5 uM by SRB assay; conditions: read-out: Activity
[31] = test system: SF-268; assay: Cytotoxicity against human SF268 cells assessed as cell growth at 0.5 uM by SRB assay; conditions: read-out: Activity
[32] = test system: SK-MEL-5; assay: Cytotoxicity against human SK-MEL-5 cells assessed as cell growth at 0.5 uM by SRB assay; conditions: read-out: Activity
[33] = test system: ACHN; assay: Cytotoxicity against human ACHN cells assessed as cell growth at 0.5 uM by SRB assay; conditions: read-out: Activity
[34] = test system: DU-145; assay: Cytotoxicity against human DU145 cells assessed as cell growth at 0.5 uM by SRB assay; conditions: read-out: Activity; method in brief: as §2
[35] = test system: CCRF-CEM; assay: Cytotoxicity against human CCRF-CEM cells assessed as cell growth at 5 uM by SRB assay; conditions: read-out: Activity
[36] = test system: HOP-92; assay: Cytotoxicity against human HOP92 cells assessed as cell growth at 5 uM by SRB assay; conditions: read-out: Activity; method in brief: as §2
[37] = test system: NCI-H226; assay: Cytotoxicity against human NCI-H226 cells assessed as cell growth at 5 uM by SRB assay; conditions: read-out: Activity
[38] = test system: HOP-92; assay: Cytotoxicity against human HOP92 cells assessed as cell growth at 50 uM by SRB assay; conditions: read-out: Activity; method in brief: as §2
[39] = read-out: LC50 (the source's name)
[40] = read-out: pLC50 (the source's name) (converted)

SMILES: COc1cc([C@@H]2c3cc4c(cc3[C@@H](NC(=O)CN3CCN(CCCCCCCCCCN5CCN(CC(=O)N[C@@H]6c7cc8c(cc7[C@@H](c7cc(OC)c(O)c(OC)c7)[C@H]7C(=O)OC[C@@H]76)OCO8)CC5)CC3)[C@H]3COC(=O)[C@H]23)OCO4)cc(OC)c1O
- Ratio IC50 [1]: 2.6
- growth at 50 µM [2]: -79%
- growth at 50 µM [3]: -40%
- growth at 50 µM [4]: -50%
- growth at 50 µM [5]: -78%
- growth at 50 µM [6]: -100%
- GI50 ([7]; read-out: GI50): 0.185 µM
- CC50 [7, 39]: 6.02 µM
- TGI ([7]; read-out: TGI): 1.4 µM
- GI50 ([7]; read-out: pGI50 (converted)): 0.186 µM
- CC50 [7, 40]: 6.03 µM
- TGI ([7]; read-out: pTGI (converted)): 1.41 µM
- GI50 ([8]; read-out: GI50): 0.0438 µM
- TGI ([8]; read-out: TGI): 0.863 µM
- GI50 ([8]; read-out: pGI50 (converted)): 0.0437 µM
- TGI ([8]; read-out: pTGI (converted)): 0.871 µM
- GI50 ([9]; read-out: GI50): 1.09 µM
- CC50 [9, 39]: 20.5 µM
- TGI ([9]; read-out: TGI): 8.39 µM
- GI50 ([9]; read-out: pGI50 (converted)): 1.1 µM
- CC50 [9, 40]: 20.4 µM
- TGI ([9]; read-out: pTGI (converted)): 8.32 µM
- GI50 ([10]; read-out: GI50): 1 µM
- CC50 [10, 39]: 46.5 µM
- TGI ([10]; read-out: TGI): 3.46 µM
- GI50 ([10]; read-out: pGI50 (converted)): 1 µM
- CC50 [10, 40]: 46.8 µM
- TGI ([10]; read-out: pTGI (converted)): 3.47 µM
- GI50 ([11]; read-out: GI50): 0.894 µM
- CC50 [11, 39]: > 50 µM
- TGI ([11]; read-out: TGI): 9.49 µM
- GI50 ([11]; read-out: pGI50 (converted)): 0.891 µM
- CC50 [11, 40]: > 50.1 µM
- TGI ([11]; read-out: pTGI (converted)): 9.55 µM
- GI50 ([12]; read-out: GI50): 5.24 µM
- CC50 [12, 39]: 35.4 µM
- TGI ([12]; read-out: TGI): 13.6 µM
- GI50 ([12]; read-out: pGI50 (converted)): 5.25 µM
- CC50 [12, 40]: 35.5 µM
- TGI ([12]; read-out: pTGI (converted)): 13.5 µM
- GI50 ([13]; read-out: GI50): 1.81 µM
- CC50 [13, 39]: 49.9 µM
- TGI ([13]; read-out: TGI): 13.8 µM
- GI50 ([13]; read-out: pGI50 (converted)): 1.82 µM
- CC50 [13, 40]: 50.1 µM
- TGI ([13]; read-out: pTGI (converted)): 13.8 µM
- GI50 ([14]; read-out: GI50): 0.911 µM
- CC50 [14, 39]: 14.1 µM
- TGI ([14]; read-out: TGI): 2.73 µM
- GI50 ([14]; read-out: pGI50 (converted)): 0.912 µM
- CC50 [14, 40]: 14.1 µM
- TGI ([14]; read-out: pTGI (converted)): 2.75 µM
- GI50 ([15]; read-out: GI50): 1.93 µM
- CC50 [15, 39]: 21 µM
- TGI ([15]; read-out: TGI): 8.37 µM
- GI50 ([15]; read-out: pGI50 (converted)): 1.95 µM
- CC50 [15, 40]: 20.9 µM
- TGI ([15]; read-out: pTGI (converted)): 8.32 µM
- GI50 ([16]; read-out: GI50): 2.8 µM
- CC50 [16, 39]: > 50 µM
- TGI ([16]; read-out: TGI): 22.2 µM
- GI50 ([16]; read-out: pGI50 (converted)): 2.82 µM
- CC50 [16, 40]: > 50.1 µM
- TGI ([16]; read-out: pTGI (converted)): 22.4 µM
- GI50 ([17]; read-out: GI50): 0.576 µM
- TGI ([17]; read-out: TGI): 1.46 µM
- GI50 ([17]; read-out: pGI50 (converted)): 0.575 µM
- TGI ([17]; read-out: pTGI (converted)): 1.48 µM
- growth at 0.005 µM [18]: 88%
- growth at 0.005 µM [19]: 99%
- growth at 0.005 µM [20]: 102%
- growth at 0.005 µM [21]: 96%
- growth at 0.005 µM [22]: 91%
- growth at 0.005 µM [23]: 94%
- growth at 0.05 µM [24]: 62%
- growth at 0.05 µM [25]: 67%
- growth at 0.05 µM [26]: 13%
- growth at 0.05 µM [27]: 92%
- growth at 0.05 µM [28]: 39%
- growth at 0.05 µM [29]: 97%
- growth at 0.5 µM [30]: 37%
- growth at 0.5 µM [31]: 49%
- growth at 0.5 µM [32]: 83%
- growth at 0.5 µM [33]: 41%
- growth at 0.5 µM [34]: 22%
- growth at 5 µM [35]: -10%
- growth at 5 µM [36]: -9%
- growth at 5 µM [37]: 35%
- growth at 50 µM [38]: -46%
